Data from PubChem BioAssay.
The source made the active and inactive calls.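 The calls were made as follows, unless noted: active = viability at or under a set limit in both replicates, limit being median viability minus 3 SD (cut at about 48% in these data, passing the limit was not always enough); inconclusive = at or under the limit in just one replicate; inactive = at or above the limit in both replicates.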

Tests used:
[1] = target: Pantothenate synthetase (Mycobacterium tuberculosis (strain ATCC 25618 / H37Rv)) (UniProt P9WIL5); experiment: Coupled enzyme confirmation of inhibitors against recombinant Mtb PanC (AID 375; call rule not given here;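 also: 0% = full reaction with vehicle and 100% = no enzyme background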); settings: coupled enzyme assay; at 10 µM, stronger effect = higher value
Chain of Pantothenate synthetase (Mycobacterium tuberculosis (strain ATCC 25618 / H37Rv)) (P9WIL5 whole entry, looked up): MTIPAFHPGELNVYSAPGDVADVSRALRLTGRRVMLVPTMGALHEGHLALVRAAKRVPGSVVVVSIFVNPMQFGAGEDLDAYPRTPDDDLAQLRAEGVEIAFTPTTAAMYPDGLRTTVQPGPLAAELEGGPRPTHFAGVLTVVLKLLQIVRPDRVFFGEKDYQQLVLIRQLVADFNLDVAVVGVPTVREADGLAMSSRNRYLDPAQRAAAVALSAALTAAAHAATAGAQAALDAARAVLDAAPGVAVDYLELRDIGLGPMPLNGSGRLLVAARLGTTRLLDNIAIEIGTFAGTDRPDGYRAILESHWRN

[2] = Her2 expression decrease, cell viability multiplex – SKBR3 breast tumor cells, AlphaScreen, ATP viability, primary screen (AID 461;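 active = Her2 level under about 52% in both replicate screens, with viability over 70% of control, limit read from the data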;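 as to Her2 level: lower value means less Her2 protein in the cells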;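 as to viability: percent of carrier control wells set as 100% viability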); settings: SKBR3 Her2 protein level, 18-24 h, measured here: SKBR3 viability, ATP luminescence, at 10 µM
[3] = target: Receptor tyrosine-protein kinase erbB-2 (Homo sapiens) (UniProt P04626); experiment: as above; settings: 18-24 h, at 10 µM, stronger effect = lower value
Chain of Receptor tyrosine-protein kinase erbB-2 (Homo sapiens) (P04626 whole entry, looked up): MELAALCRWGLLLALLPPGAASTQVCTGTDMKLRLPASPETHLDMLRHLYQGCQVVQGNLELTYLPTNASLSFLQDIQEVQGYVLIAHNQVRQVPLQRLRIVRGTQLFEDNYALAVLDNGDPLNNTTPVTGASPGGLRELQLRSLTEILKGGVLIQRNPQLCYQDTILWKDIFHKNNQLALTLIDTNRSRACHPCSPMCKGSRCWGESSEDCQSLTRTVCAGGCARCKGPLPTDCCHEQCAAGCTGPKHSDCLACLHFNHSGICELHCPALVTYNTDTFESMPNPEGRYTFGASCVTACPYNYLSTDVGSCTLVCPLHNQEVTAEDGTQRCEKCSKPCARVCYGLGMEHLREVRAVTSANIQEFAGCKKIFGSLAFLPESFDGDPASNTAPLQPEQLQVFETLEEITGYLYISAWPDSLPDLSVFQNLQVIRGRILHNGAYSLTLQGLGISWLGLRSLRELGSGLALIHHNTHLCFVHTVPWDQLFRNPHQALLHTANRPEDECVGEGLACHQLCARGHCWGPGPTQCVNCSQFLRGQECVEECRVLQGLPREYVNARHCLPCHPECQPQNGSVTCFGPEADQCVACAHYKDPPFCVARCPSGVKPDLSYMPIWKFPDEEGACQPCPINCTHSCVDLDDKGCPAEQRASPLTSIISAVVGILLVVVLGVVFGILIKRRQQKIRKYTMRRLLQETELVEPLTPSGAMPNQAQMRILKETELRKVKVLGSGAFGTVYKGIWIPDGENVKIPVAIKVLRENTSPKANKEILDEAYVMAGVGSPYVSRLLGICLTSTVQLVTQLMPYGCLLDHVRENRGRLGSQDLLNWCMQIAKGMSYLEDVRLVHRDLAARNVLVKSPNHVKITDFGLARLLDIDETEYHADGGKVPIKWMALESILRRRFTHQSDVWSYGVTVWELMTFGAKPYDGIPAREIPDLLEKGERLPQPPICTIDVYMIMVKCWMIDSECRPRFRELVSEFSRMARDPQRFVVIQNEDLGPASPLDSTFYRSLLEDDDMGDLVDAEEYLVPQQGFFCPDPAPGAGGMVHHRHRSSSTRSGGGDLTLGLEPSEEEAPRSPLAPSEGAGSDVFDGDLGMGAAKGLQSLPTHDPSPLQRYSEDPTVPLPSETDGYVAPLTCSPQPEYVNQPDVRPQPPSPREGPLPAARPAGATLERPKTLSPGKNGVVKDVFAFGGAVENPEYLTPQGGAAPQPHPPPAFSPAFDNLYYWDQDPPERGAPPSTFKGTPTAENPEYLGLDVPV

[4] = reduced viability of SK-BR-3 breast cancer cells – cell-based, 24 h, human, pilot screen (AID 572;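 active = viability at or below 10% of carrier control in both of two separate runs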;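 also: compound exposure lasted between 18 and 24 h rather than exactly 24 h; 100% = carrier-treated control wells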); settings: SK-BR-3 viability, CellTiter-Glo luminescence, at 10 µM, stronger effect = lower value
[5] = HUVEC growth inhibition – cell-based, human, primary screen (AID 575;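 active = viability at or below 30% in both replicate assays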;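 also: 100% = median of untreated cell wells with 0.1% DMSO on each plate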); settings: HUVEC proliferation, CellTiter-Glo luminescence, 72 h; at 10 µM; stronger effect = lower value
Outline: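 Assay system: primary human umbilical vein endothelial cells / Buffer or medium: endothelial basal medium with 2% FBS plus growth supplements / Compound dosing: one dose, 10 µM final, 0.1% DMSO / Timing: 72 h treatment at 37 °C / Signal: CTG luminescence / Benchmarks: 32 DMSO-only cell-control wells (high), 32 MePR drug-control wells (low) per plate / Plate: collagen-coated 384-well format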

[6] = H69AR cell proliferation blockers – human, duplicate replicates, primary screen (AID 580); settings: H69AR lung tumor cells viability, ATP luminescence, 72 h; at 10 µM; stronger effect = lower value;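 also: 100% = mean luminescence of untreated wells and 0% = no signal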
[7] = MRP1 drug-resistance reversers in H69AR cells – cell-based, doxorubicin co-treatment, pilot screen (AID 601;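 active = viability loss from added drug above about 55%, and viability with drug at most 40%, in both replicates, limit read from the data, passing the limit was not always enough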); settings: CellTiter-Glo, 72 h, at 10 µM; for differential viability (reversal): stronger effect = higher value
[8] = yeast transport mutant growth inhibition pilot in 384-well plates, post-Golgi transport modulator project (AID 636; in the data active = inhibition above about 31%); settings: absorbance 615 nm, about 18 h, stronger effect = higher value
[9] = growth suppression of yeast trafficking mutant, preliminary HTS, modulators of trafficking downstream of Golgi apparatus project, 1536-format plate, OD 615 nm (AID 637; in the data active = inhibition above about 30%); settings: yeast transport mutant growth, absorbance 615 nm, 18 h; stronger effect = higher value
[10] = H69AR cells + 2 uM doxorubicin, measured here: viability with 2 uM doxorubicin, stronger effect = lower value
[11] = H69AR cells, compound alone cytotoxicity

Compound | inhibition [1] | viability [2] | Her2 level [3] | viability [4] | viability [5] | viability [6] | differential viability (reversal) ([7]; H69AR cells + 2 uM doxorubicin) | viability [7, 10] | viability [7, 11] | inhibition [8] | inhibition [9]
CCn1nc(-c2ccccc2)nc2c(=O)n(C)c(=O)nc1-2 | 0% (inactive) | 106% | 93% (inactive) | 106% (inactive) | 2.75% (active) | 1.38% (active) | 0.5% (inactive) | 0.875% | 1.38% | 98.4% (active) | 100% (active)
Cc1oc2ccc(OC(=O)N(C)C)cc2c1C(=O)OC(C)C | 0% (inactive) | 96% | 87.5% (inactive) | 96% (inactive) | 92.4% (inactive) | 107% (inactive) | 11.3% (inactive) | 95.8% | 107% | -3.24% (inactive) | 10.2% (inactive)
O=C(O)C1(c2ccc(Cl)cc2)CCC1 | 0% (inactive) | 109% | 91.5% (inactive) | 109% (inactive) | 97.2% (inactive) | 91.7% (inactive) | -1.85% (inactive) | 93.6% | 91.7% | -6.13% (inactive) | -3.02% (inactive)
Cc1ccc(C2SCC(=O)Nc3c2c(=O)[nH]n3C2CCOC(C)(C)C2)cc1 (stereo not drawn) | 0% (inactive) | 100% | 92% (inactive) | 100% (inactive) | 90.9% (inactive) | 98.2% (inactive) | 11.2% (inactive) | 87% | 98.2% | -5.66% (inactive) | 5.83% (inactive)
CC#CP(=O)(OCC)C(O)(c1ccccc1)C(F)(F)F (stereo not drawn) | 0% (inactive) | 91% | 85% (inactive) | 91% (inactive) | 96.7% (inactive) | 96.9% (inactive) | 14.4% (inactive) | 82.5% | 96.9% | -2.93% (inactive) | 2.13% (inactive)
COc1ccc(OC)c(C2=NOC(C(=O)N3CCC4(CC3)OCCO4)C2)c1 (stereo not drawn) | 7% (inactive) | 106% | 99% (inactive) | 106% (inactive) | 103% (inactive) | 99% (inactive) | 13% (inactive) | 86% | 99% | -6.49% (inactive) | 0.5% (inactive)
O=C(NCc1ccccn1)c1ccccc1Cl | 0% (inactive) | 91.5% | 76.5% (inactive) | 91.5% (inactive) | 91.2% (inactive) | 98% (inactive) | 16.5% (inactive) | 81.5% | 98% | -7.95% (inactive) | 0.63% (inactive)
CCOc1cccc(N2C(=O)CC(=O)NC2=O)c1 | 0% (inactive) | – | – | 124% (inactive) | 107% (inactive) | 94.5% (inactive) | -2.27% (inactive) | 96.8% | 94.5% | -2.6% (inactive) | -8.55% (inactive)
O=C(O)c1nonc1-c1nonc1C(=O)O | 0% (inactive) | 99% | 114% (inactive) | 99% (inactive) | 100% (inactive) | 99% (inactive) | 1.51% (inactive) | 97.5% | 99% | -1.97% (inactive) | 6.39% (inactive)
COc1ccccc1-n1c(O)c(C=NCc2ccc3c(c2)OCO3)c(=O)[nH]c1=O | 7% (inactive) | 93.5% | 91.5% (inactive) | 93.5% (inactive) | 81.3% (inactive) | 91.8% (inactive) | 3.46% (inactive) | 88.3% | 91.8% | -2.43% (inactive) | -0.48% (inactive)
COc1ccc(C2NCc3ccc4c(c3-n3cccc32)OCO4)cc1O (stereo not drawn) | 0% (inactive) | 110% | 73% (inactive) | 110% (inactive) | 40.7% (inactive) | 25.5% (active) | -41.5% (inactive) | 67% | 25.5% | -5.79% (inactive) | -5.56% (inactive)
C#C[C@]1(O)CC[C@H]2[C@@H]3CCC4=CC(=O)CC[C@]4(C)[C@H]3CC[C@@]21C | 4% (inactive) | – | – | 101% (inactive) | 91.6% (inactive) | 91.3% (inactive) | -13.7% (inactive) | 105% | 91.3% | -1.69% (inactive) | 11.2% (inactive)
C[C@H]1OC[C@@H](C[N+](C)(C)C)O1 | 0% (inactive) | – | – | 103% (inactive) | 99.6% (inactive) | 106% (inactive) | 7.41% (inactive) | 98.6% | 106% | -1.43% (inactive) | 4.67% (inactive)
Nc1ccnn1C1CCNCC1 | 2% (inactive) | 88.5% | 105% (inactive) | 88.5% (inactive) | 97% (inactive) | 107% (inactive) | 5.6% (inactive) | 102% | 107% | -4.25% (inactive) | -2.06% (inactive)
